Measured values reported in ChEMBL document CHEMBL4680236, “Design, synthesis and structure-activity relationships of novel 15-membered macrolides: Quinolone/quinoline-containing sidechains tethered to the C-6 position of azithromycin acylides” (Eur J Med Chem, 2020).
In brackets after ≈: the same amount, converted by molar mass.

Legend:
Format in all cases: functional
[1] = tested on: Streptococcus pyogenes; assay: Ratio of MBC to MIC against MLSB-resistant Streptococcus pyogenes 12-206 harboring ermA gene
[2] = tested on: Staphylococcus aureus; assay: Bactericidal activity against MLSB/methicillin-resistant Staphylococcus aureus 15B196
Summary of the method: (§1)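 Bacteria were exposed to 1- to 8-fold their MIC of test sample, then transferred to fresh culture medium without antibacterial compound and incubated for the required time. Colonies were then counted. MBC is the lowest concentration giving a reduction in colony number of >3 Log₁₀.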

[3] = tested on: Streptococcus pneumoniae; assay: Antibacterial activity against MLSB-resistant Streptococcus pneumoniae 07P390 harboring ermB gene assessed as reduction in microbial growth
[4] = tested on: Staphylococcus aureus; assay: Bactericidal activity against MLSB/methicillin/ciprofloxacin-resistant Staphylococcus aureus PU32 harboring ermA gene; summary of the method: as §1
[5] = tested on: Streptococcus pneumoniae; assay: Ratio of MBC to MIC against penicillin-susceptible Streptococcus pneumoniae PU09
[6] = tested on: Haemophilus influenzae; assay: Bactericidal activity against azithromycin-susceptible Haemophilus influenzae ATCC 49247
Summary of the method: (§2)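 Bacteria were exposed to 1- to 8-fold MIC of the sample, then transferred to fresh medium without antibacterial. After further incubation, colonies were counted. MBC was taken as the lowest concentration giving a >3 log10 reduction in colony number.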

[7] = tested on: Staphylococcus aureus; assay: Ratio of MBC to MIC against MLSB/methicillin/ciprofloxacin-resistant Staphylococcus aureus PU32 harboring ermA gene
[8] = tested on: Streptococcus pyogenes; assay: Antibacterial activity against MLSB-resistant Streptococcus pyogenes 12-206 harboring ermA gene assessed as reduction in microbial growth
[9] = tested on: Haemophilus influenzae; assay: Antibacterial activity against azithromycin-susceptible Haemophilus influenzae ATCC 49247 assessed as reduction in microbial growth
[10] = tested on: Haemophilus influenzae; assay: Ratio of MBC to MIC against azithromycin-susceptible Haemophilus influenzae ATCC 49247
[11] = tested on: Streptococcus pneumoniae; assay: Antibacterial activity against Erythromycin-susceptible Streptococcus pneumoniae ATCC 49619 assessed as reduction in microbial growth
[12] = tested on: Streptococcus pneumoniae; assay: Bactericidal activity against Erythromycin-susceptible Streptococcus pneumoniae ATCC 49619; summary of the method: as §2
[13] = tested on: Streptococcus pneumoniae; assay: Bactericidal activity against MLSB-resistant Streptococcus pneumoniae 07P390 harboring ermB gene assessed as reduction in microbial growth; summary of the method: as §1
[14] = tested on: Staphylococcus aureus; assay: Antibacterial activity against MLSB/methicillin/ciprofloxacin-resistant Staphylococcus aureus PU32 harboring ermA gene assessed as reduction in microbial growth
[15] = tested on: Staphylococcus aureus; assay: Antibacterial activity against MLSB/methicillin-resistant Staphylococcus aureus 15B196 assessed as reduction in microbial growth
[16] = tested on: Streptococcus pyogenes; assay: Bactericidal activity against MLSB-resistant Streptococcus pyogenes 12-206 harboring ermA gene; summary of the method: as §1
[17] = tested on: Streptococcus pneumoniae; assay: Ratio of MBC to MIC against Erythromycin-susceptible Streptococcus pneumoniae ATCC 49619
[18] = tested on: Streptococcus pneumoniae; assay: Antibacterial activity against penicillin-susceptible Streptococcus pneumoniae PU09 harboring mef gene assessed as reduction in microbial growth
[19] = tested on: Streptococcus pneumoniae; assay: Bactericidal activity against penicillin-susceptible Streptococcus pneumoniae PU09 harboring mef gene; summary of the method: as §1

SMILES | Ratio [1] | MBC [2] | MIC [3] | MBC [4] | Ratio [5] | MBC [6] | Ratio [7] | MIC [8] | MIC [9] | Ratio [10] | MIC [11] | MBC [12] | MBC [13] | MIC [14] | MIC [15] | MBC [16] | Ratio [17] | MIC [18] | MBC [19]
CC[C@H]1OC(=O)[C@H](C)[C@@H](OC(=O)Cc2ccccn2)[C@H](C)[C@@H](O[C@@H]2O[C@H](C)C[C@H](N(C)C)[C@H]2O)[C@](C)(OC(=O)CCN2CCN(c3nc4c(cc3F)c(=O)c(C(N)=O)cn4CC)CC2)C[C@@H](C)CN(C)[C@H](C)[C@@H](O)[C@]1(C)O | >8 | > 256 µg/mL | 64 µg/mL | > 256 µg/mL | 2 | 8 µg/mL (≈ 7.38 µM) | >8 | 16 µg/mL | 8 µg/mL | 1 | 0.5 µg/mL | 1 µg/mL (≈ 0.923 µM) | 128 µg/mL | 32 µg/mL | 256 µg/mL | > 128 µg/mL | 2 | 2 µg/mL | 4 µg/mL (≈ 3.69 µM)
CC[C@H]1OC(=O)[C@H](C)[C@@H](OC(=O)Cc2ccccn2)[C@H](C)[C@@H](O[C@@H]2O[C@H](C)C[C@H](N(C)C)[C@H]2O)[C@](C)(OC(=O)CCNCCC#Cc2ccc3[nH]ccc(=O)c3c2)C[C@@H](C)CN(C)[C@H](C)[C@@H](O)[C@]1(C)O | >8 | > 256 µg/mL | 256 µg/mL | > 128 µg/mL | 2 | 128 µg/mL (≈ 131 µM) | >8 | 2 µg/mL | 64 µg/mL | 2 | 0.25 µg/mL | 0.25 µg/mL (≈ 0.256 µM) | > 256 µg/mL | 16 µg/mL | > 256 µg/mL | > 16 µg/mL | 1 | 2 µg/mL | 4 µg/mL (≈ 4.1 µM)
CC[C@H]1OC(=O)[C@H](C)[C@@H](OC(=O)Cc2ccccn2)[C@H](C)[C@@H](O[C@@H]2O[C@H](C)C[C@H](N(C)C)[C@H]2O)[C@](C)(OC(=O)CCNCCC#Cc2ccc3c(c2)c(=O)c(C(N)=O)cn3CC)C[C@@H](C)CN(C)[C@H](C)[C@@H](O)[C@]1(C)O | >8 | > 256 µg/mL | 256 µg/mL | > 256 µg/mL | 1 | 16 µg/mL (≈ 15.3 µM) | >8 | 8 µg/mL | 16 µg/mL | 1 | 0.12 µg/mL | 0.5 µg/mL (≈ 0.477 µM) | > 256 µg/mL | 32 µg/mL | > 256 µg/mL | > 64 µg/mL | 4 | 2 µg/mL | 2 µg/mL (≈ 1.91 µM)
CC[C@H]1OC(=O)[C@H](C)[C@@H](OC(=O)Cc2ccccn2)[C@H](C)[C@@H](O[C@@H]2O[C@H](C)C[C@H](N(C)C)[C@H]2O)[C@](C)(OC(=O)CCN2CCN(c3cc4c(cc3F)c(=O)c(C(N)=O)cn4C3CC3)CC2)C[C@@H](C)CN(C)[C@H](C)[C@@H](O)[C@]1(C)O | 8 | > 256 µg/mL | 128 µg/mL | > 256 µg/mL | 1 | 128 µg/mL (≈ 117 µM) |  | 16 µg/mL | 64 µg/mL | 2 | 0.25 µg/mL | 0.5 µg/mL (≈ 0.457 µM) | 128 µg/mL | 128 µg/mL | > 256 µg/mL | 128 µg/mL (≈ 117 µM) | 2 | 4 µg/mL | 4 µg/mL (≈ 3.66 µM)
CC[C@H]1OC(=O)[C@H](C)[C@@H](OC(=O)Cc2ccccn2)[C@H](C)[C@@H](O[C@@H]2O[C@H](C)C[C@H](N(C)C)[C@H]2O)[C@](C)(OC(=O)CCNCCC#Cc2ccc3c(c2)c(=O)c(C(=O)NC)cn3C2CC2)C[C@@H](C)CN(C)[C@H](C)[C@@H](O)[C@]1(C)O | 4 | > 256 µg/mL | 256 µg/mL | > 256 µg/mL | 2 | 128 µg/mL (≈ 119 µM) |  | 32 µg/mL | 64 µg/mL | 2 | 0.5 µg/mL | 1 µg/mL (≈ 0.932 µM) | 256 µg/mL | > 256 µg/mL | > 256 µg/mL | 128 µg/mL (≈ 119 µM) | 2 | 4 µg/mL | 8 µg/mL (≈ 7.45 µM)
CC[C@H]1OC(=O)[C@H](C)[C@@H](OC(=O)Cc2ccccn2)[C@H](C)[C@@H](O[C@@H]2O[C@H](C)C[C@H](N(C)C)[C@H]2O)[C@](C)(OC(=O)CCN2CCN(c3cc4c(cc3F)c(=O)c(C(=O)O)cn4C3CC3)CC2)C[C@@H](C)CN(C)[C@H](C)[C@H]2OC(=O)O[C@@]21C | >8 | > 256 µg/mL | > 256 µg/mL | > 256 µg/mL | 4 | 16 µg/mL (≈ 14.3 µM) |  | 64 µg/mL | 8 µg/mL | 2 | 4 µg/mL | 16 µg/mL (≈ 14.3 µM) | > 256 µg/mL | > 256 µg/mL | > 256 µg/mL | > 256 µg/mL | 4 | 4 µg/mL | 16 µg/mL (≈ 14.3 µM)
CC[C@H]1OC(=O)[C@H](C)[C@@H](OC(=O)Cc2ccccn2)[C@H](C)[C@@H](O[C@@H]2O[C@H](C)C[C@H](N(C)C)[C@H]2O)[C@](C)(OC(=O)CCNCCC#Cc2ccc3c(c2)c(=O)c(C(N)=O)cn3C2CC2)C[C@@H](C)CN(C)[C@H](C)[C@@H](O)[C@]1(C)O | 4 | > 256 µg/mL | 256 µg/mL | > 256 µg/mL | 1 | 64 µg/mL (≈ 60.4 µM) |  | 32 µg/mL | 64 µg/mL | 1 | 0.5 µg/mL | 0.5 µg/mL (≈ 0.472 µM) | > 256 µg/mL | 128 µg/mL | > 256 µg/mL | 128 µg/mL (≈ 121 µM) | 1 | 4 µg/mL | 4 µg/mL (≈ 3.78 µM)
CC[C@H]1OC(=O)[C@H](C)[C@@H](OC(=O)Cc2ccccn2)[C@H](C)[C@@H](O[C@@H]2O[C@H](C)C[C@H](N(C)C)[C@H]2O)[C@](C)(OC(=O)CCNCCC#Cc2ccc3c(c2)c(=O)c(C(N)=O)cn3C)C[C@@H](C)CN(C)[C@H](C)[C@@H](O)[C@]1(C)O | >8 | > 256 µg/mL | 256 µg/mL | > 128 µg/mL | 2 | 64 µg/mL (≈ 61.9 µM) | >8 | 8 µg/mL | 32 µg/mL | 2 | 0.25 µg/mL | 0.5 µg/mL (≈ 0.484 µM) | > 256 µg/mL | 16 µg/mL | > 256 µg/mL | > 64 µg/mL | 2 | 2 µg/mL | 4 µg/mL (≈ 3.87 µM)
CC[C@H]1OC(=O)[C@H](C)[C@@H](OC(=O)Cc2ccccn2)[C@H](C)[C@@H](O[C@@H]2O[C@H](C)C[C@H](N(C)C)[C@H]2O)[C@](C)(OC(=O)CCNCCC#Cc2ccc3c(c2)c(=O)c(C(N)=O)cn3C2CC2)C[C@@H](C)CN(C)[C@H](C)[C@H]2OC(=O)O[C@@]21C | 4 | > 256 µg/mL | 64 µg/mL | > 256 µg/mL | 2 | 128 µg/mL (≈ 118 µM) | >4 | 16 µg/mL | 64 µg/mL | 2 | 0.5 µg/mL | 1 µg/mL (≈ 0.921 µM) | 128 µg/mL | 64 µg/mL | 128 µg/mL | 64 µg/mL (≈ 59 µM) | 2 | 4 µg/mL | 8 µg/mL (≈ 7.37 µM)
CC[C@H]1OC(=O)[C@H](C)[C@@H](OC(=O)Cc2ccccn2)[C@H](C)[C@@H](O[C@@H]2O[C@H](C)C[C@H](N(C)C)[C@H]2O)[C@](C)(OC(=O)CCN2CCN(c3cc4c(cc3F)c(=O)c(C(N)=O)cn4CC)CC2)C[C@@H](C)CN(C)[C@H](C)[C@@H](O)[C@]1(C)O | 8 | 128 µg/mL (≈ 118 µM) | 64 µg/mL | > 256 µg/mL | 2 | 4 µg/mL (≈ 3.7 µM) |  | 16 µg/mL | 4 µg/mL | 1 | 0.5 µg/mL | 1 µg/mL (≈ 0.924 µM) | 128 µg/mL | 128 µg/mL | 128 µg/mL | 128 µg/mL (≈ 118 µM) | 2 | 4 µg/mL | 8 µg/mL (≈ 7.39 µM)
CC[C@H]1OC(=O)[C@H](C)[C@@H](OC(=O)Cc2ccccn2)[C@H](C)[C@@H](O[C@@H]2O[C@H](C)C[C@H](N(C)C)[C@H]2O)[C@](C)(OC(=O)CCNCCC#Cc2cncc(C(N)=O)c2)C[C@@H](C)CN(C)[C@H](C)[C@@H](O)[C@]1(C)O | >8 | > 256 µg/mL | 128 µg/mL | > 128 µg/mL | 2 | 128 µg/mL (≈ 134 µM) | >8 | 4 µg/mL | 64 µg/mL | 2 | 0.25 µg/mL | 0.25 µg/mL (≈ 0.262 µM) | > 256 µg/mL | 16 µg/mL | > 256 µg/mL | > 32 µg/mL | 1 | 2 µg/mL | 4 µg/mL (≈ 4.2 µM)
